# Several values for one entry are separate records, joined by “and”; a condition that tells them apart may be missing. Equal values may be shown once.
# System: HEK-293T
# Assay: Multiplex assay against HEK293T
# Assay type: toxicity, cell-based
# Details: human, number of replicates 2
# How it was run: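 Cells stained live at seeding with Hoechst33342, BioTracker Green Microtubule Cytoskeleton Dye, MitoTracker Red and Annexin V Alexa Fluor 680 were imaged on a CQ1 microscope at 37°C and 5% CO2 after compound addition. Their classification by CellPathfinder machine-learning gating ran from Hoechst high-intensity objects versus normal cells, to healthy, pyknosed or fragmented nuclei among normal cells, to mitotic or apoptotic among pyknosed cells. Tubulin, mitochondrial-mass and membrane-permeability phenotypes are per cents of healthy-nucleus cells.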
# [1] = 12 h, 1 µM, compound concentration 1 uM
# [2] = 12 h, 10 µM, compound concentration 10 uM
# [3] = 24 h, 1 µM, compound concentration 1 uM
# [4] = 24 h, 10 µM, compound concentration 10 uM
# [5] = 48 h, 1 µM, compound concentration 1 uM
# [6] = 48 h, 10 µM, compound concentration 10 uM
structure (smiles),measurement,setting,value
NCC1CCC(CNc2nc(NCc3ccccc3OC(F)(F)F)ncc2[N+](=O)[O-])CC1 (configuration not stated),Population Apoptotic (%),[1],50% and 53%
same,Population Fragmented Nuclei (%),[1],3% and 4%
same,Population Healthy Nuclei (%),[1],86% and 81%
same,Population Hoechst High Intensity Objects (%),[1],9% and 10%
same,Population Membrane Permeable-Phenotype (%),[1],5% and 1%
same,Population Mitochondria Different-Phenotype (%),[1],23% and 25%
same,Population Mitotic Cells (%),[1],50% and 46%
same,Population Normal (%),[1],90% and 89%
same,Population Pyknosed Nuclei (%),[1],9% and 14%
same,Population Tubulin-Different-Phenotype (%),[1],86% and 81%
same,Total Cell Count,[1],881 and 733
same,Population Apoptotic (%),[2],73% and 77%
same,Population Fragmented Nuclei (%),[2],6% and 2%
same,Population Healthy Nuclei (%),[2],79% and 81%
same,Population Hoechst High Intensity Objects (%),[2],8% and 9%
same,Population Membrane Permeable-Phenotype (%),[2],1%
same,Population Mitochondria Different-Phenotype (%),[2],82%
same,Population Mitotic Cells (%),[2],26% and 22%
same,Population Normal (%),[2],91% and 90%
same,Population Pyknosed Nuclei (%),[2],13% and 16%
same,Population Tubulin-Different-Phenotype (%),[2],93% and 91%
same,Total Cell Count,[2],345 and 365
same,Population Apoptotic (%),[3],40% and 60%
same,Population Fragmented Nuclei (%),[3],6% and 5%
same,Population Healthy Nuclei (%),[3],85%
same,Population Hoechst High Intensity Objects (%),[3],8% and 9%
same,Population Membrane Permeable-Phenotype (%),[3],4% and 2%
same,Population Mitochondria Different-Phenotype (%),[3],9% and 10%
same,Population Mitotic Cells (%),[3],59% and 40%
same,Population Normal (%),[3],91% and 90%
same,Population Pyknosed Nuclei (%),[3],7% and 9%
same,Population Tubulin-Different-Phenotype (%),[3],70% and 65%
same,Total Cell Count,[3],1307 and 1039
same,Population Apoptotic (%),[4],67% and 68%
same,Population Fragmented Nuclei (%),[4],4% and 2%
same,Population Healthy Nuclei (%),[4],79% and 81%
same,Population Hoechst High Intensity Objects (%),[4],9% and 7%
same,Population Membrane Permeable-Phenotype (%),[4],0% and 2%
same,Population Mitochondria Different-Phenotype (%),[4],81% and 78%
same,Population Mitotic Cells (%),[4],32% and 31%
same,Population Normal (%),[4],90% and 92%
same,Population Pyknosed Nuclei (%),[4],15%
same,Population Tubulin-Different-Phenotype (%),[4],94% and 95%
same,Total Cell Count,[4],375 and 418
same,Population Apoptotic (%),[5],12% and 31%
same,Population Fragmented Nuclei (%),[5],17% and 10%
same,Population Healthy Nuclei (%),[5],80% and 86%
same,Population Hoechst High Intensity Objects (%),[5],11% and 12%
same,Population Membrane Permeable-Phenotype (%),[5],5% and 3%
same,Population Mitochondria Different-Phenotype (%),[5],0% and 1%
same,Population Mitotic Cells (%),[5],87% and 68%
same,Population Normal (%),[5],88% and 87%
same,Population Pyknosed Nuclei (%),[5],2% and 3%
same,Population Tubulin-Different-Phenotype (%),[5],42% and 39%
same,Total Cell Count,[5],2914 and 2116
same,Population Apoptotic (%),[6],67% and 62%
same,Population Fragmented Nuclei (%),[6],6% and 5%
same,Population Healthy Nuclei (%),[6],80%
same,Population Hoechst High Intensity Objects (%),[6],7% and 9%
same,Population Membrane Permeable-Phenotype (%),[6],4% and 3%
same,Population Mitochondria Different-Phenotype (%),[6],70% and 57%
same,Population Mitotic Cells (%),[6],32% and 37%
same,Population Normal (%),[6],92% and 90%
same,Population Pyknosed Nuclei (%),[6],13%
same,Population Tubulin-Different-Phenotype (%),[6],93% and 94%
same,Total Cell Count,[6],433 and 530
CC(C)S(=O)(=O)c1ccccc1Nc1nc(N[C@@H]2CCCN(CCCCCCCNC(=O)COc3cccc4c3C(=O)N(C3CCC(=O)N(C)C3=O)C4=O)C2)ncc1Cl (some centres not stated),Population Apoptotic (%),[1],55% and 78%
same,Population Fragmented Nuclei (%),[1],6% and 3%
same,Population Healthy Nuclei (%),[1],84% and 81%
same,Population Hoechst High Intensity Objects (%),[1],11%
same,Population Membrane Permeable-Phenotype (%),[1],0%
same,Population Mitochondria Different-Phenotype (%),[1],39% and 45%
same,Population Mitotic Cells (%),[1],44% and 21%
same,Population Normal (%),[1],88%
same,Population Pyknosed Nuclei (%),[1],8% and 14%
same,Population Tubulin-Different-Phenotype (%),[1],56% and 62%
same,Total Cell Count,[1],479 and 318
same,Population Apoptotic (%),[2],60% and 74%
same,Population Fragmented Nuclei (%),[2],3%
same,Population Healthy Nuclei (%),[2],69% and 72%
same,Population Hoechst High Intensity Objects (%),[2],18% and 14%
same,Population Membrane Permeable-Phenotype (%),[2],2% and 3%
same,Population Mitochondria Different-Phenotype (%),[2],76%
same,Population Mitotic Cells (%),[2],39% and 25%
same,Population Normal (%),[2],81% and 85%
same,Population Pyknosed Nuclei (%),[2],26% and 24%
same,Population Tubulin-Different-Phenotype (%),[2],49% and 77%
same,Total Cell Count,[2],464 and 428
same,Population Apoptotic (%),[3],48% and 83%
same,Population Fragmented Nuclei (%),[3],2% and 4%
same,Population Healthy Nuclei (%),[3],90% and 85%
same,Population Hoechst High Intensity Objects (%),[3],7%
same,Population Membrane Permeable-Phenotype (%),[3],0%
same,Population Mitochondria Different-Phenotype (%),[3],20% and 21%
same,Population Normal (%),[3],92%
same,Population Pyknosed Nuclei (%),[3],7% and 10%
same,Population Tubulin-Different-Phenotype (%),[3],40%
same,Total Cell Count,[3],702 and 488
same,Population Apoptotic (%),[4],82%
same,Population Fragmented Nuclei (%),[4],4% and 5%
same,Population Healthy Nuclei (%),[4],78%
same,Population Hoechst High Intensity Objects (%),[4],18% and 16%
same,Population Membrane Permeable-Phenotype (%),[4],0% and 1%
same,Population Mitochondria Different-Phenotype (%),[4],80% and 91%
same,Population Mitotic Cells (%),[4],17%
same,Population Normal (%),[4],81% and 83%
same,Population Pyknosed Nuclei (%),[4],17% and 16%
same,Population Tubulin-Different-Phenotype (%),[4],90% and 92%
same,Total Cell Count,[4],438 and 432
same,Population Apoptotic (%),[5],40% and 66%
same,Population Fragmented Nuclei (%),[5],8% and 4%
same,Population Healthy Nuclei (%),[5],85%
same,Population Hoechst High Intensity Objects (%),[5],8% and 7%
same,Population Membrane Permeable-Phenotype (%),[5],2% and 1%
same,Population Mitochondria Different-Phenotype (%),[5],7% and 11%
same,Population Mitotic Cells (%),[5],60% and 33%
same,Population Normal (%),[5],91% and 92%
same,Population Pyknosed Nuclei (%),[5],5% and 9%
same,Population Tubulin-Different-Phenotype (%),[5],26% and 27%
same,Total Cell Count,[5],1045 and 630
same,Population Apoptotic (%),[6],81% and 86%
same,Population Fragmented Nuclei (%),[6],5%
same,Population Healthy Nuclei (%),[6],82% and 78%
same,Population Hoechst High Intensity Objects (%),[6],17% and 20%
same,Population Membrane Permeable-Phenotype (%),[6],0%
same,Population Mitochondria Different-Phenotype (%),[6],46% and 78%
same,Population Mitotic Cells (%),[6],18% and 14%
same,Population Normal (%),[6],82% and 79%
same,Population Pyknosed Nuclei (%),[6],11% and 16%
same,Population Tubulin-Different-Phenotype (%),[6],57% and 65%
same,Total Cell Count,[6],458 and 378
CCCNc1ccc2ncc(-c3ccncc3)n2n1,Population Apoptotic (%),[1],56% and 50%
same,Population Fragmented Nuclei (%),[1],3% and 4%
same,Population Healthy Nuclei (%),[1],81% and 85%
same,Population Hoechst High Intensity Objects (%),[1],7% and 8%
same,Population Membrane Permeable-Phenotype (%),[1],2%
same,Population Mitochondria Different-Phenotype (%),[1],26% and 15%
same,Population Mitotic Cells (%),[1],43% and 49%
same,Population Normal (%),[1],92% and 91%
same,Population Pyknosed Nuclei (%),[1],14% and 9%
same,Population Tubulin-Different-Phenotype (%),[1],64% and 54%
same,Total Cell Count,[1],500 and 609
same,Population Apoptotic (%),[2],55% and 50%
same,Population Fragmented Nuclei (%),[2],4% and 5%
same,Population Healthy Nuclei (%),[2],89% and 87%
same,Population Hoechst High Intensity Objects (%),[2],6% and 5%
same,Population Membrane Permeable-Phenotype (%),[2],2% and 1%
same,Population Mitochondria Different-Phenotype (%),[2],32% and 26%
same,Population Mitotic Cells (%),[2],44% and 50%
same,Population Normal (%),[2],93% and 94%
same,Population Pyknosed Nuclei (%),[2],6% and 7%
same,Population Tubulin-Different-Phenotype (%),[2],62% and 61%
same,Total Cell Count,[2],481 and 583
same,Population Apoptotic (%),[3],60% and 48%
same,Population Fragmented Nuclei (%),[3],5% and 7%
same,Population Healthy Nuclei (%),[3],88% and 86%
same,Population Hoechst High Intensity Objects (%),[3],11% and 15%
same,Population Membrane Permeable-Phenotype (%),[3],3% and 2%
same,Population Mitochondria Different-Phenotype (%),[3],17% and 6%
same,Population Mitotic Cells (%),[3],39% and 51%
same,Population Normal (%),[3],88% and 84%
same,Population Pyknosed Nuclei (%),[3],6%
same,Population Tubulin-Different-Phenotype (%),[3],47% and 48%
same,Total Cell Count,[3],684 and 692
same,Population Apoptotic (%),[4],66% and 48%
same,Population Fragmented Nuclei (%),[4],2% and 4%
same,Population Healthy Nuclei (%),[4],87%
same,Population Hoechst High Intensity Objects (%),[4],8% and 9%
same,Population Membrane Permeable-Phenotype (%),[4],1%
same,Population Mitochondria Different-Phenotype (%),[4],41% and 35%
same,Population Mitotic Cells (%),[4],33% and 51%
same,Population Normal (%),[4],91% and 90%
same,Population Pyknosed Nuclei (%),[4],9% and 8%
same,Population Tubulin-Different-Phenotype (%),[4],64% and 66%
same,Total Cell Count,[4],490 and 643
same,Population Apoptotic (%),[5],52% and 37%
same,Population Fragmented Nuclei (%),[5],14%
same,Population Healthy Nuclei (%),[5],80% and 81%
same,Population Hoechst High Intensity Objects (%),[5],16% and 21%
same,Population Membrane Permeable-Phenotype (%),[5],3% and 1%
same,Population Mitochondria Different-Phenotype (%),[5],5% and 6%
same,Population Mitotic Cells (%),[5],47% and 62%
same,Population Normal (%),[5],83% and 78%
same,Population Pyknosed Nuclei (%),[5],4%
same,Population Tubulin-Different-Phenotype (%),[5],33% and 47%
same,Total Cell Count,[5],935 and 824
same,Population Apoptotic (%),[6],55% and 68%
same,Population Fragmented Nuclei (%),[6],4% and 3%
same,Population Healthy Nuclei (%),[6],82% and 86%
same,Population Hoechst High Intensity Objects (%),[6],15% and 8%
same,Population Membrane Permeable-Phenotype (%),[6],2% and 1%
same,Population Mitochondria Different-Phenotype (%),[6],49% and 55%
same,Population Mitotic Cells (%),[6],44% and 31%
same,Population Normal (%),[6],84% and 91%
same,Population Pyknosed Nuclei (%),[6],13% and 9%
same,Population Tubulin-Different-Phenotype (%),[6],70% and 66%
same,Total Cell Count,[6],503 and 413
